Data on six compounds can be found in ChEMBL document CHEMBL1148541, “Biological evaluation of 1-alkyl-3-phenylthioureas as orally active HDL-elevating agents” (Bioorg Med Chem Lett, 2006).

In assay [1] the test system is Rattus norvegicus. As to the kind of experiment: Weight gain in cholesterol-fed male rats at 50 mg/kg/day relative to control. The class given is functional. The essentials: (§1)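 Groups of six male Sprague–Dawley rats on a cholesterol diet received the compound in the diet, ad libitum, over 8 days. Body weight gain is reported as % change relative to untreated controls.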

Assay [2] relates to Rattus norvegicus. As to the kind of experiment: Increase of total cholesterol level in cholesterol-fed male rats at 50 mg/kg/day relative to control. The class given is functional. The essentials:
(§2)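 Dietary (ad libitum) dosing of groups of six male Sprague–Dawley rats on a cholesterol diet for 8 days. Serum total cholesterol was quantitated enzymatically by a colorimetric method and expressed as % change relative to untreated controls, with significance at p < 0.05.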

Assay [3] has as its system Rattus norvegicus. In words: Triglyceride level in cholesterol-fed male rats at 50 mg/kg/day relative to control. The class given is functional. In short, it runs like this: (§3)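 Male Sprague–Dawley rats on a cholesterol diet, in groups of six, received the compound in the diet ad libitum for 8 days. Serum triglycerides are expressed as % change relative to untreated controls, with significance at p < 0.05 versus controls.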

The subject of assay [4] is Rattus norvegicus. In words: Increase of HDL cholesterol in normal-fed rat at 50 mg/kg/day. It is filed as functional.
For assay [5], the system named is Hamster. In words: Increase of HDL cholesterol in chow-fed hamster at 45 mg/kg/day. The class given is functional, organism-based. Conditions: Cricetulus griseus.
For assay [6], the system named is Hamster. In words: Increase of HDL cholesterol in normal-fed hamster at 45 mg/kg/day. It is filed as functional, organism-based. Conditions: Cricetinae.
The subject of the next assay is Canis familiaris. In words: Increase of HDL cholesterol in normal-fed dog at 250 mg/kg/day. Particulars: Canis lupus familiaris. It is filed as functional, organism-based.
In assay [7] the test system is Rattus norvegicus. In words: Increase of HDL level in cholesterol-fed male rats by ultracentrifugation method at 50 mg/kg/day relative to control. It is filed as functional. The essentials:
(§4)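 Cholesterol-fed male Sprague–Dawley rats, six per group, given drug in the diet ad libitum for 8 days. Serum lipoproteins separated by classical ultracentrifugation and HDL cholesterol measured by an enzymatic colorimetric method. Expressed as % change versus untreated controls, with significance set at p < 0.05.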

Assay [8] concerns Rattus norvegicus. As to the kind of experiment: Increase of HDL level in cholesterol-fed male rats by FPLC method at 50 mg/kg/day relative to control. It is filed as functional. The essentials:
(§5)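 Groups of six male Sprague–Dawley rats on a cholesterol diet received drug in the diet, ad libitum, for 8 days. Serum lipoproteins separated by FPLC, adapted for robotic automation, and cholesterol quantitated enzymatically by colorimetry. HDL given as % change versus untreated controls, with significance set at p < 0.05.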

For assay [9], the system named is Rattus norvegicus. As to the kind of experiment: Increase of Apo A-I level in cholesterol-fed male rats at 50 mg/kg/day relative to control. It is filed as functional. The essentials: (§6)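 Drug mixed into diet, fed ad libitum for 8 days to groups of six male Sprague–Dawley rats on a cholesterol diet. Serum Apo A-I measured by SDS–polyacrylamide gel electrophoresis or by rat competition ELISA. Reported as % change versus untreated controls, with significance set at p < 0.05.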

Assay [10] deals with Rattus norvegicus. In words: Increase of total cholesterol level in cholesterol-fed male rats at 55 mg/kg/day relative to control. The class given is functional. In short, it runs like this:
as §2

Assay [11] deals with Rattus norvegicus. As to the kind of experiment: Weight gain in cholesterol-fed male rats at 55 mg/kg/day relative to control. It is filed as functional. The essentials: as §1
Assay [12] concerns Rattus norvegicus. In words: Increase of HDL level in cholesterol-fed male rats by FPLC method at 55 mg/kg/day relative to control. It is filed as functional. In short, it runs like this:
as §5

In assay [13] the test system is Rattus norvegicus. As to the kind of experiment: Increase of HDL level in cholesterol-fed male rats by ultracentrifugation method at 55 mg/kg/day relative to control. It is filed as functional. The essentials: as §4
The test system of assay [14] is Rattus norvegicus. As to the kind of experiment: Triglyceride level in cholesterol-fed male rats at 55 mg/kg/day relative to control. It is filed as functional. The essentials:
as §3

The test system of assay [15] is Rattus norvegicus. As to the kind of experiment: Increase of Apolipoprotein A-I level in cholesterol-fed male rats at 55 mg/kg/day relative to control. It is filed as functional. The essentials:
as §6

The target in assay [16] is T1, Peroxisome proliferator-activated receptor alpha (Rattus norvegicus, UniProt P37230).
T1 sequence (P37230 whole entry): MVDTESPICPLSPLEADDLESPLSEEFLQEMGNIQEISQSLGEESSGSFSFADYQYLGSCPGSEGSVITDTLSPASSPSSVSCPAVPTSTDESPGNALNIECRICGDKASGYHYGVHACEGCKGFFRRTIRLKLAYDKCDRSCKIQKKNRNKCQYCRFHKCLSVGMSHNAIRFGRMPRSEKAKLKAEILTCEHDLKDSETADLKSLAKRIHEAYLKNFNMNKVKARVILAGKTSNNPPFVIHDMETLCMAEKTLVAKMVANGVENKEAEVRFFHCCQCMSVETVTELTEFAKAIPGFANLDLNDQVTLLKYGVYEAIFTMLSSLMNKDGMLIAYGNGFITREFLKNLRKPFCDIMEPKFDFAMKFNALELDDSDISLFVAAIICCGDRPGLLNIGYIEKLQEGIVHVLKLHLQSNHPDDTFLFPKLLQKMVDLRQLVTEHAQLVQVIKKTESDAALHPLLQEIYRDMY
In words: Activity against PPAR-alpha.

For assay [17], the target named is T2, Peroxisome proliferator-activated receptor delta (Homo sapiens, UniProt Q03181).
T2 sequence (Q03181 whole entry): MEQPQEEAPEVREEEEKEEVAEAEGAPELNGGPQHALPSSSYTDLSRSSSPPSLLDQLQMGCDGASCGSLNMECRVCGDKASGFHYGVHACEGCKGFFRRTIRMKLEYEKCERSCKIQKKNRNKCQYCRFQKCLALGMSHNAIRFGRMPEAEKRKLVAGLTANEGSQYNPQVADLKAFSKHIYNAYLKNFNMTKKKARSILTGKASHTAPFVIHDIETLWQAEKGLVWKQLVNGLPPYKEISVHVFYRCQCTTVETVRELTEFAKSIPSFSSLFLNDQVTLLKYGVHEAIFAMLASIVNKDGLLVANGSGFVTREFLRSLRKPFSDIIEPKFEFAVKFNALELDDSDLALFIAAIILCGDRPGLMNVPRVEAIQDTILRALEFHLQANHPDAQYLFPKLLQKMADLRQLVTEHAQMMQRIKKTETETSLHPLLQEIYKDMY
In words: Activity against PPAR-delta.

Assay [18] relates to Rattus norvegicus. As to the kind of experiment: Increase of Apolipoprotein A-I level in cholesterol-fed male rats at 62 mg/kg/day relative to control. The class given is functional. The essentials: as §6
Assay [19] relates to Rattus norvegicus. As to the kind of experiment: Weight gain in cholesterol-fed male rats at 62 mg/kg/day relative to control. The class given is functional. In short, it runs like this:
as §1

Assay [20] relates to Rattus norvegicus. As to the kind of experiment: Increase of HDL level in cholesterol-fed male rats by ultracentrifugation method at 62 mg/kg/day relative to control. It is filed as functional. The essentials:
as §4

The test system of assay [21] is Rattus norvegicus. As to the kind of experiment: Increase of total cholesterol level in cholesterol-fed male rats at 62 mg/kg/day relative to control. The class given is functional. In short, it runs like this: as §2
For assay [22], the system named is Rattus norvegicus. In words: Increase of HDL level in cholesterol-fed male rats by FPLC method at 62 mg/kg/day relative to control. The class given is functional. The essentials: as §5
Assay [23] relates to Rattus norvegicus. In words: Triglyceride level in cholesterol-fed male rats at 62 mg/kg/day relative to control. The class given is functional. In short, it runs like this: as §3
For assay [24], the species on record is Rattus norvegicus. In words: Increase in liver enzyme Alkaline phosphatase. It is filed as functional. Details: concentration or dose not given beside the values.
In assay [25] the test system is Rattus norvegicus. In words: Increase of HDL level in cholesterol-fed male rats by ultracentrifugation method at 63 mg/kg/day relative to control. It is filed as functional. The essentials: as §4
Assay [26] deals with Rattus norvegicus. As to the kind of experiment: Weight gain in cholesterol-fed male rats at 63 mg/kg/day relative to control. It is filed as functional. The essentials: as §1
For assay [27], the system named is Rattus norvegicus. As to the kind of experiment: Increase of total cholesterol level in cholesterol-fed male rats at 63 mg/kg/day relative to control. It is filed as functional. The essentials: as §2
Assay [28] concerns Rattus norvegicus. In words: Increase of HDL level in cholesterol-fed male rats by FPLC method at 63 mg/kg/day relative to control. It is filed as functional. The essentials: as §5
In assay [29] the test system is Rattus norvegicus. As to the kind of experiment: Increase of Apolipoprotein A-I level in cholesterol-fed male rats at 63 mg/kg/day relative to control. It is filed as functional. In short, it runs like this: as §6
The test system of assay [30] is Rattus norvegicus. As to the kind of experiment: Triglyceride level in cholesterol-fed male rats at 63 mg/kg/day relative to control. It is filed as functional. In short, it runs like this: as §3
Assay [31] deals with Rattus norvegicus. In words: Increase of Apolipoprotein A-I level in cholesterol-fed male rats at 77 mg/kg/day relative to control. It is filed as functional. In short, it runs like this: as §6
In assay [32] the test system is Rattus norvegicus. In words: Increase of HDL level in cholesterol-fed male rats by ultracentrifugation method at 77 mg/kg/day relative to control. It is filed as functional. In short, it runs like this: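 Compound given in the diet, ad libitum, to groups of six male Sprague–Dawley rats on a cholesterol diet for 8 days. Serum lipoproteins were separated by classical ultracentrifugation, and HDL cholesterol was quantitated by an enzymatic colorimetric method. Results are reported as % change relative to untreated controls, with significance at p < 0.05 versus controls.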

In assay [33] the test system is Rattus norvegicus. As to the kind of experiment: Increase of HDL level in cholesterol-fed male rats by FPLC method at 77 mg/kg/day relative to control. The class given is functional. The essentials:
as §5

Assay [34] deals with Rattus norvegicus. As to the kind of experiment: Weight gain in cholesterol-fed male rats at 77 mg/kg/day relative to control. The class given is functional. The essentials:
as §1

Assay [35] has as its system Rattus norvegicus. In words: Increase of total cholesterol level in cholesterol-fed male rats at 77 mg/kg/day relative to control. It is filed as functional. The essentials: as §2
The test system of assay [36] is Rattus norvegicus. As to the kind of experiment: Triglyceride level in cholesterol-fed male rats at 77 mg/kg/day relative to control. The class given is functional. The essentials: as §3

pEC50: −log10 of the molar value. The source made the active and inactive calls. The calls are words filed in the database; no cut-off is given here.

Turning to `Cc1ccc(C)c(OCCCC(C)(C)C(=O)O)c1` [GEMFIBROZIL], the Activity is recorded as 2% with Rattus norvegicus [1]; -23% in the assay on Rattus norvegicus [2]; -29% in the assay with Rattus norvegicus [3]; 25% with Rattus norvegicus [4]; 104% in the assay with Rattus norvegicus [7]; 139% in the assay with Rattus norvegicus [8]. In the assay with Rattus norvegicus [9], the Activity was 54%. Besides, the result in the assay on Hamster [5], with Hamster [6] and with Canis familiaris was inactive.

As for `CCC/N=C(\S)Nc1cc(Cl)ccc1C`, the Activity is 6% in the assay on Rattus norvegicus [10]; -78% with Rattus norvegicus [11]; 292% in the assay with Rattus norvegicus [12]; 83% with Rattus norvegicus [13]; -54% in the assay with Rattus norvegicus [14]; 54% with Rattus norvegicus [15]. For the same compound, the pEC50 in assay [16] and in assay [17] was under 4.00 throughout.

Regarding `CCC/N=C(\S)Nc1cc(C)ccc1C`, the Activity is 72% with Rattus norvegicus [18]; -38% with Rattus norvegicus [19]; 127% with Rattus norvegicus [20]; 29% in the assay on Rattus norvegicus [21]; 278% in the assay with Rattus norvegicus [22]; -59% in the assay with Rattus norvegicus [23]. Also, the Activity in the assay listed under Rattus norvegicus [24] is 75%.

Take `Cc1ccc(Cl)cc1/N=C(\S)NCCO`: the Activity in the assay with Rattus norvegicus [10] is reported as 39%; with Rattus norvegicus [11], -104%; with Rattus norvegicus [12], 241%; in the assay on Rattus norvegicus [13] it was 75%; in the assay on Rattus norvegicus [14], -53%; in the assay with Rattus norvegicus [15], 48%.

For `CCC/N=C(\S)Nc1cc(Br)ccc1C`, the Activity in the assay on Rattus norvegicus [25] is 142%; in the assay with Rattus norvegicus [26] it was -29%; in the assay with Rattus norvegicus [27], 47%; with Rattus norvegicus [28] it was 306%; in the assay on Rattus norvegicus [29], 46%; with Rattus norvegicus [30] it was -53%. In the assay listed under Rattus norvegicus [24], the Activity is listed as 44%.

`Cc1ccc(Cl)cc1/N=C(\S)NC(C)(C)C`: the Activity with Rattus norvegicus [31] is listed as 60%; with Rattus norvegicus [32], 30%; in the assay with Rattus norvegicus [33] it was 22%; in the assay with Rattus norvegicus [34], 9%; with Rattus norvegicus [35], -15%; in the assay on Rattus norvegicus [36], -31%.
